EC50 data for 15 compounds are collected here from PubChem BioAssay AID1738 (Vanderbilt High Throughput Screening Facility, 2009).

Inconclusive results are not listed. The source made the active and inactive calls.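 How the source made its calls: active means dose curve fitted or showing a partial trend in at least two of three replicates; inactive means fewer than two replicates fitted or trending.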

For the test, the system named is parental HEK293, Na-free buffer, Tl+ flux FluoZin2. Nature of the test: parental HEK thallium flux modulation in sodium-free buffer, dose response, counter-screen for KCC2 modulator project, HEK cells, counterscreen 3 (AID 1738). In short, it runs like this:
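assay system = parental HEK cells, FluoZin2-AM dye | buffer or medium = Sodium-free N-methylglucamine chloride buffer, FluoZin2-AM at 0.5 µM | also added = thallium stimulus, pH 7.3 | dosing = 11-point threefold dilution series, top dose 30 µM | signal = fluorescence, 480/540 nm | read-out = EC50 from variable-slope sigmoidal fit of normalized fluorescence slopes | replication = triplicate wells, each replicate curve fitted separately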
Take `Oc1ccccc1/C=N/Nc1nc2ccccc2o1`: the EC50 was 9460 nM (inactive). In the case of `COc1cc(NC(=S)NC(=O)c2ccco2)ccc1NC(=O)C(C)C`, the EC50 is 3630 nM (inactive). As for `O=C(NC(=S)Nc1nc(-c2cccc([N+](=O)[O-])c2)cs1)c1cc(Cl)ccc1Cl`, the EC50 is 22400 nM (inactive). As to `CCOc1cccc(C(=O)NC(=S)Nc2cccc(C)c2)c1`, the concentration for a half-maximal effect (EC50) is 345 nM.

Take `CNC(=O)C(=O)Nc1nc(C23CC4CC(CC(C4)C2)C3)cs1`: the EC50 is 61.1 nM.

As for `COC(=O)[C@@H](NC(=O)O[C@@H]1C(=O)c2ccc(OC)cc2O[C@H]1c1cccc(C(F)(F)F)c1)C(C)C`, the EC50 is 8160 nM (inactive).

Turning to `Fc1cccc(F)c1/C=N/NC(=S)Nc1cccnc1`, the EC50 is 8330 nM (inactive). `NC(=S)N=Nc1c(O)n(Cc2ccccc2)c2ccccc12`: the EC50 is 71.9 nM (inactive). Turning to `COc1ccccc1N1CCN(C(=S)NC(=O)/C=C/c2ccccc2)CC1`, the EC50 is 1140 nM (inactive). The same measure for `N=C1SCC(=O)N1c1ncc(Cc2cccc(Cl)c2)s1`: 4430 nM (inactive); for `O=c1c2ccccc2[nH]c(=S)n1CCN1CCC(=C(c2ccc(F)cc2)c2ccc(F)cc2)CC1`: 4820 nM (inactive); for `Cc1onc(-c2ccccc2Cl)c1C(=O)NC(=S)Nc1ccc(C(C)C)cc1`: 262 nM. The same measure for `O=C1OC(c2ccc(O)cc2)(c2ccc(O)cc2)c2ccccc21`: 15400 nM (inactive). In the case of `COc1ccc(N2C(=S)N=C(Nc3cccc(C)c3)C23CCCCC3)cc1` it was 920 nM. For `CC(C)c1ccc(OCC(=O)NNC(=O)c2cnccn2)cc1`, the EC50 was 16400 nM (inactive).

A word on the EC50: it is the concentration at which the effect is half-maximal.
